These results are taken from ChEMBL document CHEMBL1147403, “MexAB-OprM specific efflux pump inhibitors in Pseudomonas aeruginosa. Part 3: Optimization of potency in the pyridopyrimidine series through the application of a pharmacophore model” (2004).

Type in all cases: functional
Experiment [1] relates to Pseudomonas aeruginosa. The experiment is described as follows: Minimum inhibitory concentration Pseudomonas aeruginosa in presence of LVFX substrate, (100% growth inhibition). The gist of the method: (§1)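 Potentiation of levofloxacin (LVFX), a MexAB-OprM substrate, against P. aeruginosa PAM1723 (MexAB-OprM overexpressed; MexCD-OprJ and MexEF-OprN genetically disrupted). Value is the inhibitor concentration (µg/mL) giving 4-fold (MPC4) or 8-fold (MPC8) potentiation.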

For experiment [2], the system named is Pseudomonas aeruginosa. The experiment is described as follows: Minimum inhibitory concentration against Pseudomonas aeruginosa in presence of LVFX substrate, (100% growth inhibition). The gist of the method:
as §1

The test system of experiment [3] is Pseudomonas aeruginosa. Nature of the experiment: Intrinsic antibacterial activity against Pseudomonas aeruginosa. The gist of the method:
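Tested alone for antibacterial activity against P. aeruginosa PAM1723, a strain that overexpresses the MexAB-OprM pump and has MexCD-OprJ and MexEF-OprN genetically disrupted; MIC in µg/mL.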

In experiment [4] the test system is Pseudomonas aeruginosa. The experiment is described as follows: Minimum inhibitory concentration against Pseudomonas aeruginosa in presence of aztreonam substrate and with 0.125% human serum albumin, (100% growth inhibition). The gist of the method: (§2)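 Potentiation of aztreonam, a MexAB-OprM substrate, against P. aeruginosa PAM1723 (MexAB-OprM overexpressed; MexCD-OprJ and MexEF-OprN genetically disrupted). Run without HSA and with 0.125% human serum albumin. Value is the inhibitor concentration (µg/mL) giving 8-fold potentiation (MPC8).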

Experiment [5] deals with Pseudomonas aeruginosa. The experiment is described as follows: Minimum concentration of inhibitor required to reduce (potentiate) the activity of antibacterial drug aztreonam by 8-fold in absence of human serum using Pseudomonas aeruginosa, value reported is for 100% growth inhibition. The gist of the method: as §2
Experiment [6] concerns Pseudomonas aeruginosa. Nature of the experiment: Minimum inhibitory concentration against Pseudomonas aeruginosa in presence of aztreonam substrate and with out human serum albumin, (100% growth inhibition). The gist of the method:
as §2

The next experiment is filed under the species Rattus norvegicus. The experiment is described as follows: Serum protein binding of compound was evaluated using rat serum.

A word on the MIC: it is the least concentration at which growth counts as inhibited. A higher MIC goes with a less susceptible organism. `CC(C)c1csc(CCc2ccn3c(=O)c(/C=C/C(=O)O)c(NCCc4ccc(F)cc4)nc3c2)n1`: the MPC4 in the experiment with Pseudomonas aeruginosa [1] is 8 µg/mL. Besides, the MPC8 with Pseudomonas aeruginosa [2], with Pseudomonas aeruginosa [4] and in the experiment on Pseudomonas aeruginosa [5] was >32 µg/mL in each case. In addition, the MIC in the experiment with Pseudomonas aeruginosa [3] is > 320 µg/mL.
With `CC(C)c1csc(CCc2ccn3c(=O)c(/C=C/C(=O)O)c(N4CCCC(CO)C4)nc3c2)n1` (stereo unspecified), in the experiment with Pseudomonas aeruginosa [1], the MPC4 is 2 µg/mL. In addition, the MPC8 in the experiment with Pseudomonas aeruginosa [2], in the experiment with Pseudomonas aeruginosa [4] and in the experiment on Pseudomonas aeruginosa [6] was 16 µg/mL throughout. The MIC against Pseudomonas aeruginosa [3] was > 320 µg/mL. The same compound showed a Binding in the experiment listed under Rattus norvegicus of 91.5%.
